High-throughput results from PubChem BioAssay.
MT1-MMP txn act – MT1-MMP promoter transcription activation; HT1080 MT1-MMP promoter luciferase reporter, luminescence, overnight; stronger effect = higher value; activation factor at 10 µM; hit rate 0.16% among 86,000; AID 750;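 active = activation factor of at least 2 for MT1-MMP transcription at 10 µM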
RORa activator – activates the human nuclear receptor RORA; CHO-K1 Gal4-RORA LBD luciferase reporter, luminescence; percent increase over mock-subtracted basal signal; activation, % at 10 µM; P35398; hit rate 1.5% among 65,000; AID 560;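 active = activation above the mean of all tested compounds plus 3 SD, cut at about 49% in these data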;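 note: 0% = DMSO-treated RORA cells and 100% = added signal equal to DMSO minus mock-transfected cells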
JNK3 blocker – blocks human JNK3 kinase activity | P53779 | purified JNK3 kinase activity, HTS | inhibition, % at 8 µM | hit rate 0.61% among 60,000 | AID 746; in the data active = inhibition above about 17%;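 note: 0% = DMSO and 100% = reference inhibitor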
Target sequence (P53779 whole entry, looked up): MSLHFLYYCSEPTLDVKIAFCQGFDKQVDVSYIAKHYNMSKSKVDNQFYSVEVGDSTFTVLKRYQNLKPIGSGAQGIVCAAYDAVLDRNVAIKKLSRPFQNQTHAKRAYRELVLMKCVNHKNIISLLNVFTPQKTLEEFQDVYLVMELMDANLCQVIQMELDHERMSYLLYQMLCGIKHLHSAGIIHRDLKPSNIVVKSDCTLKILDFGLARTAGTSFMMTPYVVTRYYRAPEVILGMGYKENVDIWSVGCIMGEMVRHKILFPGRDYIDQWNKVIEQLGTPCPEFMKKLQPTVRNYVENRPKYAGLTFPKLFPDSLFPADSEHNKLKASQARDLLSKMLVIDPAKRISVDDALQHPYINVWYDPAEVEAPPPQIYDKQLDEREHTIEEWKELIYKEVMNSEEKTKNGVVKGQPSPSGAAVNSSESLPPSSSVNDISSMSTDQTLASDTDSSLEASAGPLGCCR
SF-1 act – activates the human nuclear receptor SF-1. Q13285. CHO-K1 Gal4-SF-1 LBD luciferase reporter; % increase over DMSO SF-1-specific signal. activation, % at 10 µM. hit rate 1.9% among 65,000;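 active = activation above the mean activation of all tested compounds plus 3 SD, cut at about 50% in these data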
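Test system: transient Gal4-SF-1 LBD reporter, CHO-K1; Amount: 4,000 CHO-K1 cells per well; Doses: 10 µM only; Timing: compound exposure 20 h at 37 °C; Signal: luciferase light emission; Read-out basis: percent activation relative to DMSO median and mock-transfected background; Control set: DMSO negative control and −SF1 background wells; Replicates: one test per compound.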
An asterisk follows results filed as active; / = no result shown. The list is not random: actives were taken first. Their share in the collection is about 2.3%.

SMILES	MT1-MMP txn act	RORa activator	JNK3 blocker	SF-1 act
CCOc1ccc2nc(N3CCC(C(=O)N4CCN(C5CCCCC5)CC4)CC3)sc2c1	/	27.4	4.9	24.5
O=C(Nc1nc(-c2nc3ccccc3s2)cs1)C1COc2ccccc2O1 (stereo not drawn)	1.5	12.7	-1.4	54.8*
COc1cc(C(=O)Nc2ccc(S(=O)(=O)NC(C)(C)C)cc2)cc(OC)c1OC	1.2	/	/	/
CCOc1cccc(-c2nnc3n2N=C(c2cc(OC)ccc2OC)CS3)c1	/	61.1*	/	46.2
N#Cc1nc(-c2cccc(Cl)c2)oc1NCc1cccnc1	1.2	/	/	/
O=C(Nc1cccc(Cl)c1)N1CCN(Cc2ccccc2)CC1	1.6	73.2*	7.6	85.1*
c1csc(CSc2nnc3sc4ccccc4n23)c1	1.6	51.0*	-0.9	39.7
CCCCC(CC)CNC(=O)C1C2C=CC(C2)C1C(=O)O (stereo not drawn)	2.1*	/	/	/
COC(=O)c1cccc(C(=O)Nc2cnc3ccccc3c2)n1	1.4	43.1	10.8	97.3*
COc1cccc2cc(C(=O)Nc3cccc(C)n3)c(=O)oc12	0.6	57.5*	1.7	72.7*
O=C(CCCN1C(=O)c2ccccc2C1=O)OC1CSCC1NC(=O)c1ccccc1 (stereo not drawn)	1.2	/	/	/
COc1cccc2cc(C(=O)Nc3cccnc3N3CCOCC3)c(=O)oc12	1	-1.7	/	-4.0
CCn1c(SCc2nc3ccccc3s2)nc2cc(S(=O)(=O)N3CCOCC3)ccc21	1.6	28.9	-5.4	63.3*
CCOc1ccc(NC(=O)CN(C2CCCCC2)S(C)(=O)=O)cc1	1.2	/	/	/
O=C(c1ccccc1)c1nc[nH]c1C(=O)Nc1ccccn1	0.9	0.6	18.2*	0.3
COc1ccc2nc(NC(=O)Cc3ccc(OC)c(S(=O)(=O)N4CCOCC4)c3)sc2c1	1.2	32.7	28.6*	35.6
CC#CCCCC(=O)Nc1ccccc1C(=O)O	1.5	26.9	3.9	14.5
COc1cc2c(cc1NC(=O)c1ccc3c(c1)OCO3)oc1ccccc12	2.1*	16.9	0.5	53.6*
CCSc1nnc(NC(=O)c2ccc(C)o2)s1	1.4	34.2	5.4	46.4
CC(C)(C)C(=O)Nc1cccc(-c2nnc(-c3cccc(NC(=O)C(C)(C)C)c3)o2)c1	1.1	/	/	/
O=C(NCC1COc2ccccc2O1)c1ccc(NC(=O)c2ccco2)cc1 (stereo not drawn)	1	9.8	4.0	2.7
c1ccc(-c2nnc3sc(-c4csc5c4CCCC5)nn23)cc1	1.5	2.6	-0.9	-15.2
CC(C)COC(=O)N1CC(O)CC1C(=O)O (stereo not drawn)	1.1	-2.1	-6.2	7.5
COC(=O)c1c(NC(=O)CC2SCC(C(=O)OC)NC2=O)sc2c1CCCC2 (stereo not drawn)	1	51.7*	5.0	0.3
COc1ccc(C(=O)Nc2cc(C)on2)cc1	0.7	76.7*	-1.9	-1.3
SMILES	MT1-MMP txn act	RORa activator	JNK3 blocker	SF-1 act
CCC(=O)Nc1cnc(NC(=O)c2cccc(F)c2)cc1C	1	35.7	/	31.6
CCOc1ccc(-c2nc(C#N)c(NCc3ccc4c(c3)OCO4)o2)cc1	1.3	3.3	-3.0	9.5
CCOc1ccc(Nc2oc(-c3ccc(Cl)cc3)nc2C#N)cc1	1.7	/	/	/
CC(=O)c1cccc(NC(=O)NCc2ccccn2)c1	1.4	22.1	5.8	56.4*
CCOc1ccc(N=CC2=C(O)CC(C)(C)CC2=O)cc1	1.7	15.2	-8.1	68.0*
CCOC(=O)Cc1nnc2c(Nc3ccc(Cl)cc3)nc3nonc3n12	1.2	-11.6	-2.1	15.7
Cc1cc(C(=O)Nc2nc3ccc(S(C)(=O)=O)cc3s2)c(C)o1	1	89.1*	-3.1	50.4*
O=C(c1ccccc1)c1cc(F)c(N2CCOCC2)cc1Cl	1.1	-8.1	-1.5	4.7
Cc1ccc(N2C(=O)CC(n3nc(C)cc3C)C2=O)cc1 (stereo not drawn)	1.1	/	/	/
COC(=O)[C@@]1(Cc2ccc(F)cc2)[C@H]2c3cc(C(=O)N(C)C)n(Cc4ccsc4Br)c3C[C@H]2CN1C(=O)c1ccccc1	1.2	/	/	/
CCCCCn1c(-c2ccco2)nc2nc3ccccc3nc21	1	-5.2	-2.8	10.8
CC1(C)Cc2nc3sc4c(=O)[nH]cnc4c3cc2CS1	1.7	12.4	-0.4	62.9*
Cc1cc(C)nc(SCc2nnc(SCc3ccccc3Cl)o2)n1	1.2	-24.6	-7.1	-26.4
COC(=O)C1C(=O)c2c([nH]c(C(=O)OC3CCCCC3)c2C)CC1C (stereo not drawn)	1.3	77.2*	1.8	21.4
N#CC1=C(N)SC(N)=C(C#N)C1c1cccc(O)c1	1.3	/	/	/
Cc1ccc(NC(=O)CSc2nnc(Cn3c(=O)sc4ccccc43)n2C)cc1Cl	1.1	2.7	0.1	-20.9
O=C(CSCc1ccccc1)Nc1nccs1	1.2	-5.3	-1.2	-5.4
COC(=O)[C@@]1(Cc2ccc(F)cc2)[C@H]2c3cc(C(=O)N4CCCC4)n(CC4CC4)c3C[C@H]2CN1C(=O)c1ccccc1	1.1	/	/	/
CC1=C(C(=O)OC2CCCCCCC2)C(c2ccc(O)cc2)NC(=O)N1 (stereo not drawn)	0.9	-10.6	21.6*	-19.1
COc1ccc(C(=O)Nc2cccc(OC)c2)cc1	1	46.3	5.1	81.2*
O=C(Nc1cccc(OC(=O)c2ccco2)c1)c1ccco1	1.3	10.0	3.5	7.4
Clc1ccc2[nH]c3c(c2c1)CCc1cn[nH]c1-3	1.2	32.7	85.0*	16.1
Cc1cc(N)n(-c2ncnc3scc(-c4ccc(Cl)cc4)c23)n1	1	/	/	/
COC(=O)c1ccccc1NC(=O)COC(=O)c1ccco1	1	-32.8	20.9*	-16.7
CC(=O)C1=C(N2CCCCC2)CCC1=O	1.1	-14.1	-0.6	-4.4
SMILES	MT1-MMP txn act	RORa activator	JNK3 blocker	SF-1 act
O=C(COc1ccc(Cl)cc1Cl)NC1CCSC1=O (stereo not drawn)	1.8	22.8	1.1	57.9*
Nc1nc(-c2ccccc2)cc(N2CCCCC2)n1	0.6	46.9	-1.6	74.7*
O=C(Cc1ccccc1F)Nc1nc(-c2cccs2)cs1	1.6	10.1	0.9	46.4
CC(C)N1CC(O)=C(c2nc3ccccc3[nH]2)C1=N	1.4	50.0*	-15.2	29.7
N#Cc1nc(-c2ccc(Cl)cc2)oc1NCCc1ccccn1	1.3	19.1	/	13.4
COc1cc(CN/C(C)=C(\C#N)C(N)=O)cc(OC)c1OC	1	15.1	63.0*	5.0
CCN1C(=S)SC(=O)C1=C1C=C(C)OC(C)=C1	1.3	12.9	/	19.4
COc1ccc(-n2cnnc2SCc2csc(-c3ccccc3)n2)cc1	1	-15.9	-10.4	-1.6
CCOC(=O)C1=C(C)N(CCCC(=O)O)C(=O)NC1c1ccccc1OS(=O)(=O)c1ccc2ccccc2c1 (stereo not drawn)	1.2	/	/	/
COc1ccc(Cc2nnc(NC(=O)c3cccs3)s2)cc1	1.1	50.6*	1.2	15.0
c1ccc2nc3c(nc2c1)[nH]c1ccccc13	1.2	50.5*	55.3*	81.2*
CCN(CC)C(C)C(=O)NCC1(c2ccccc2)CCOCC1 (stereo not drawn)	1.2	/	/	/
COC(=O)c1ccccc1NC(=O)COC(=O)c1ccc(C)c(NC(=O)c2ccco2)c1	1.1	-16.4	5.3	-5.4
Brc1ccc(-c2nc(-c3ccccc3)no2)o1	1.3	68.4*	1.1	62.6*
CCCCc1noc2c1/C(=N\O)CC(c1ccccc1)C2 (stereo not drawn)	1.3	71.7*	4.0	32.3
Cc1ccc(-c2nc3cnccn3c2Nc2ccccc2)o1	1	49.2*	11.8	37.2
